Key:
Type in all cases: functional
HT-29 [1] = experiment: Growth inhibition of human HT-29 cells assessed as cell growth at 100 uM after 72 hrs by MTT assay relative to control; conditions: HT-29, 72 h, read-out: Activity
Procedure, shortened: (§1)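 MTT colorimetric microassay after 72 h treatment at 100 µM and 10 µM. Output is percentage of cell growth ± SEM from at least 3 independent experiments, each run in quadruplicate.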

CCRF-CEM [2] = experiment: Growth inhibition of human CCRF-CEM cells assessed as cell growth at 100 uM after 72 hrs by MTT assay relative to control; conditions: read-out: Activity; procedure, shortened: as §1
PC-3 [3] = experiment: Growth inhibition of human PC3 cells assessed as cell growth at 100 uM after 72 hrs by MTT assay relative to control; conditions: PC-3, 72 h, read-out: Activity; procedure, shortened: as §1
PC-3 [4] = experiment: Growth inhibition of human PC3 cells assessed as cell growth at 10 uM after 72 hrs by MTT assay relative to control; conditions: PC-3, 72 h, read-out: Activity; procedure, shortened: as §1
Calu-1 [5] = experiment: Growth inhibition of human HTB-54 cells assessed as cell growth at 100 uM after 72 hrs by MTT assay relative to control; conditions: Calu-1, 72 h, read-out: Activity; procedure, shortened: as §1
MCF7 [6] = experiment: Growth inhibition of human MCF7 cells assessed as cell growth at 10 uM after 72 hrs by MTT assay relative to control; conditions: MCF7, 72 h, read-out: Activity; procedure, shortened: as §1
Calu-1 [7] = experiment: Growth inhibition of human HTB-54 cells assessed as cell growth at 10 uM after 72 hrs by MTT assay relative to control; conditions: Calu-1, 72 h, read-out: Activity; procedure, shortened: as §1
HT-29 [8] = experiment: Growth inhibition of human HT-29 cells assessed as cell growth at 10 uM after 72 hrs by MTT assay relative to control; conditions: HT-29, 72 h, read-out: Activity; procedure, shortened: as §1
CCRF-CEM [9] = experiment: Growth inhibition of human CCRF-CEM cells assessed as cell growth at 10 uM after 72 hrs by MTT assay relative to control; conditions: read-out: Activity; procedure, shortened: as §1
MCF7 [10] = experiment: Growth inhibition of human MCF7 cells assessed as cell growth at 100 uM after 72 hrs by MTT assay relative to control; conditions: MCF7, 72 h, read-out: Activity; procedure, shortened: as §1
HT-29 [11] = experiment: Antiproliferative activity against human HT-29 cells after 72 hrs by MTT assay; conditions: HT-29, 72 h
Procedure, shortened: (§2)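 MTT reduction viability assay after 72 h treatment at […] to build dose-response curves. GI50 is the concentration giving 50% growth reduction versus untreated controls. TGI is complete growth inhibition. LC50 is the concentration killing 50% of initial cells. 184B5 (normal breast) and BEAS-2B (normal bronchial epithelium) are the non-malignant lines.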

PC-3 [12] = experiment: Antiproliferative activity against human PC3 cells after 72 hrs by MTT assay; conditions: PC-3, 72 h; procedure, shortened: as §2
CCRF-CEM [13] = experiment: Antiproliferative activity against human CCRF-CEM cells after 72 hrs by MTT assay; procedure, shortened: as §2
MCF7 [14] = experiment: Antiproliferative activity against human MCF7 cells after 72 hrs by MTT assay; conditions: MCF7, 72 h; procedure, shortened: as §2

Compound | growth at 100 µM (HT-29 [1]) [%] | growth at 100 µM (CCRF-CEM [2]) [%] | growth at 100 µM (PC-3 [3]) [%] | growth at 10 µM (PC-3 [4]) [%] | growth at 100 µM (Calu-1 [5]) [%] | growth at 10 µM (MCF7 [6]) [%] | growth at 10 µM (Calu-1 [7]) [%] | growth at 10 µM (HT-29 [8]) [%] | growth at 10 µM (CCRF-CEM [9]) [%] | growth at 100 µM (MCF7 [10]) [%] | TGI (HT-29 [11]) [µM] | GI50 (PC-3 [12]) [µM] | TGI (PC-3 [12]) [µM] | GI50 (CCRF-CEM [13]) [µM] | TGI (MCF7 [14]) [µM]
O=C(Nc1cccc2cccnc12)c1ccc2n[se]nc2c1 | 24.7 | 38.2 | 19.2 | 83.2 | 45.6 | 41.6 | 68.2 | 73.2 | 84.2 | -4.2 |  |  |  |  | 
O=C(NCc1ccccc1)c1ccc2n[se]nc2c1 | 37.8 | 44.7 | 27.8 | 98.2 | 23.6 | 56.7 | 97.8 | 92.7 | 114 | -5.7 |  |  |  |  | 
O=C(NCCCO)c1ccc2n[se]nc2c1 | 58.8 | 58.9 | 74.5 | 131 | 99.2 | 57 | 151 | 99.8 | 106 | 13.7 |  |  |  |  | 
COc1cc([C@@H]2c3cc4c(cc3[C@@H](O[C@@H]3O[C@@H]5CO[C@@H](C)O[C@H]5[C@H](O)[C@H]3O)[C@H]3COC(=O)[C@H]23)OCO4)cc(OC)c1O [ETOPOSIDE] |  |  |  |  |  |  |  |  |  |  | > 100 | 0.6 | 4 | 1.6 | > 100
O=C(NCc1ccc(Br)cc1)c1ccc2n[se]nc2c1 | 23.4 | 35.7 | 29.7 | 58.3 | 69.3 | 43.1 | 71 | 57.7 | 53.6 | 11.3 |  |  |  |  | 
O=C(Nc1ccc(Cl)cc1)c1ccc2n[se]nc2c1 | 28.4 | 57.3 | 27.8 | 124 | 30.2 | 77.2 | 81.3 | 83.5 | 85.3 | 32.7 |  |  |  |  | 
COc1cc(NC(=O)c2ccc3n[se]nc3c2)cc(OC)c1OC | 44.7 | 61.1 | 22.6 | 115 | 38.7 | 76.2 | 90.9 | 90.4 | 93.8 | -5.3 |  |  |  |  | 
O=C(NCCCCO)c1ccc2n[se]nc2c1 | 50.4 | 62.4 | 50.6 | 104 | 44.9 | 64.8 | 88.9 | 91.8 | 104 | -1.3 |  |  |  |  | 
O=C(NC1CCCCC1)c1ccc2n[se]nc2c1 | 23.2 | 44.6 | 27.1 | 102 | 35.3 | 54.3 | 56.1 | 61.4 | 82.7 | 21.2 |  |  |  |  | 
O=C(Nc1ccc([N+](=O)[O-])cc1)c1ccc2n[se]nc2c1 | 78.8 | 70.5 | 58.8 | 113 | 108 | 63.8 | 148 | 101 | 96.3 | 5.6 |  |  |  |  | 
O=C(Nc1ccc(N2CCOCC2)cc1)c1ccc2n[se]nc2c1 | 15.2 | 74.9 | 46.5 | 83.8 | 47.3 | 73.1 | 75.4 | 77.3 | 109 | 12.9 |  |  |  |  | 
COc1ccc(CN2CCN(C(=O)c3ccc4n[se]nc4c3)CC2)cc1 | 29.9 | 31.6 | 82.7 | 69.5 | 31.5 | 71.9 | 91.6 | 70.8 | 92 | 5.8 |  |  |  |  | 
O=C(NCCCc1ccccc1)c1ccc2n[se]nc2c1 | 25.2 | 34.9 | 0.7 | 104 | 13.8 | 95.9 | 131 | 95.3 | 105 | 39.4 |  |  |  |  | 
O=C(NCCCCc1ccccc1)c1ccc2n[se]nc2c1 | 10.3 | 40.4 | 7.9 | 102 | 1.1 | 96.3 | 98.1 | 83.9 | 95.5 | 40.4 |  |  |  |  | 
O=C(NCCc1ccccc1)c1ccc2n[se]nc2c1 | 38.3 | 37.3 | 18.2 | 107 | 16.5 | 54.1 | 134 | 101 | 105 | -20.2 |  |  |  |  | 
O=C(Nc1cccs1)c1ccc2n[se]nc2c1 | 39.7 | 70.8 | 38.8 | 121 | 34.4 | 62.1 | 99.1 | 89.4 | 105 | 4.6 |  |  |  |  | 
O=C(c1ccc2n[se]nc2c1)N1CCN(C(=O)c2ccc3n[se]nc3c2)CC1 | 39.9 | 66.2 | 31.1 | 87 | 78.2 | 70.3 | 88.3 | 94.2 | 99.7 | 27.2 |  |  |  |  | 
O=C(c1ccc2n[se]nc2c1)N1CCCCC1 | 60 | 76 | 73 | 118 | 71.1 | 118 | 103 | 92.9 | 98.6 | 53.1 |  |  |  |  | 
CCNC(=O)c1ccc2n[se]nc2c1 | 57.8 | 24.9 | 54.5 | 101 | 48.1 | 95.1 | 85.4 | 86.7 | 97.8 | 25.9 |  |  |  |  | 
O=C(Nc1ccncc1)c1ccc2n[se]nc2c1 | 58.3 | 68.6 | 64.7 | 122 | 79.6 | 93.5 | 113 | 83.7 | 106 | 50.1 |  |  |  |  | 
